Data published in ChEMBL document CHEMBL3124806, “Imidazopyridine-fused [1,3]-diazepinones: synthesis and antiproliferative activity” (Eur J Med Chem, 2014).

Tests used:
Assay type in all cases: functional
[1] = system: OVCAR-3; assay: Cytotoxicity against human OVCAR3 cells assessed as cell growth at 10 uM after 48 hrs by SRB assay relative to untreated control; details: OVCAR-3, 48 h, read-out: Activity
In short: (§1)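 NCI-60 one-dose screen: each agent added at 10 µM, cultures incubated 48 h. Endpoint by sulforhodamine B protein-binding dye read spectrophotometrically; growth expressed as percent of untreated control cells.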

[2] = system: K562; assay: Cytotoxicity against human K562 cells assessed as cell growth at 10 uM after 48 hrs by SRB assay relative to untreated control; details: K562, 48 h, read-out: Activity
In short: (§2)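 NCI-60 panel screen at a single concentration of 10 μM with 48 h incubation. Cell density measured by sulforhodamine B protein-binding dye and read spectrophotometrically. Growth expressed as percent of untreated control cells.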

[3] = system: HOP-92; assay: Cytotoxicity against human HOP92 cells assessed as cell growth at 10 uM after 48 hrs by SRB assay relative to untreated control; details: HOP-92, 48 h, read-out: Activity; in short: as §2
[4] = system: LOX IMVI; assay: Cytotoxicity against human LOXIMVI cells assessed as cell growth at 10 uM after 48 hrs by SRB assay relative to untreated control; details: read-out: Activity; in short: as §2
[5] = system: NCI-H460; assay: Cytotoxicity against human NCI-H460 cells assessed as cell growth at 10 uM after 48 hrs by SRB assay relative to untreated control; details: NCI-H460, 48 h, read-out: Activity; in short: as §1
[6] = Cytotoxicity against human UO31 cells assessed as cell growth at 10 uM after 48 hrs by SRB assay relative to untreated control; details: UO-31, 48 h, read-out: Activity
In short: (§3)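 NCI-60 single-dose screen. Compounds were added to the cultures at 10 μM and incubated for 48 h. The end point was sulforhodamine B protein staining read spectrophotometrically. Growth is reported as percent of untreated control cells.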

[7] = Cytotoxicity against human OVCAR4 cells assessed as cell growth at 10 uM after 48 hrs by SRB assay relative to untreated control; details: OVCAR-4, 48 h, read-out: Activity; in short: as §1
[8] = system: SF-268; assay: Cytotoxicity against human SF268 cells assessed as cell growth at 10 uM after 48 hrs by SRB assay relative to untreated control; details: SF-268, 48 h, read-out: Activity; in short: as §1
[9] = system: KM12; assay: Cytotoxicity against human KM12 cells assessed as cell growth at 10 uM after 48 hrs by SRB assay relative to untreated control; details: KM12, 48 h, read-out: Activity; in short: as §2
[10] = system: SNB-75; assay: Cytotoxicity against human SNB75 cells assessed as cell growth at 10 uM after 48 hrs by SRB assay relative to untreated control; details: SNB-75, 48 h, read-out: Activity; in short: as §3
[11] = system: CAKI-1; assay: Cytotoxicity against human Caki1 cells assessed as cell growth at 10 uM after 48 hrs by SRB assay relative to untreated control; details: CAKI-1, 48 h, read-out: Activity; in short: as §2
[12] = system: TK-10; assay: Cytotoxicity against human TK10 cells assessed as cell growth at 10 uM after 48 hrs by SRB assay relative to untreated control; details: TK-10, 48 h, read-out: Activity; in short: as §3
[13] = system: RXF 393; assay: Cytotoxicity against human RXF393 cells assessed as cell growth at 10 uM after 48 hrs by SRB assay relative to untreated control; details: RXF 393, 48 h, read-out: Activity; in short: as §1
[14] = system: COLO 205; assay: Cytotoxicity against human COLO205 cells assessed as cell growth at 10 uM after 48 hrs by SRB assay relative to untreated control; details: COLO 205, 48 h, read-out: Activity; in short: as §2
[15] = system: HOP-62; assay: Cytotoxicity against human HOP62 cells assessed as cell growth at 10 uM after 48 hrs by SRB assay relative to untreated control; details: HOP-62, 48 h, read-out: Activity; in short: as §2
[16] = system: DU-145; assay: Cytotoxicity against human DU145 cells assessed as cell growth at 10 uM after 48 hrs by SRB assay relative to untreated control; details: DU-145, 48 h, read-out: Activity; in short: as §2
[17] = system: SR; assay: Cytotoxicity against human SR cells assessed as cell growth at 10 uM after 48 hrs by SRB assay relative to untreated control; details: read-out: Activity; in short: as §3
[18] = system: IGROV-1; assay: Cytotoxicity against human IGROV1 cells assessed as cell growth at 10 uM after 48 hrs by SRB assay relative to untreated control; details: IGROV-1, 48 h, read-out: Activity; in short: as §2
[19] = system: SW-620; assay: Cytotoxicity against human SW620 cells assessed as cell growth at 10 uM after 48 hrs by SRB assay relative to untreated control; details: SW-620, 48 h, read-out: Activity; in short: as §3
[20] = system: A498; assay: Cytotoxicity against human A498 cells assessed as cell growth at 10 uM after 48 hrs by SRB assay relative to untreated control; details: A498, 48 h, read-out: Activity; in short: as §2
[21] = system: MDA-MB-435; assay: Cytotoxicity against human MDA-MB-435 cells assessed as cell growth at 10 uM after 48 hrs by SRB assay relative to untreated control; details: MDA-MB-435, 48 h, read-out: Activity; in short: as §1
[22] = system: MDA-MB-231; assay: Cytotoxicity against human MDA-MB-231 cells assessed as cell growth at 10 uM after 48 hrs by SRB assay relative to untreated control; details: MDA-MB-231, 48 h, read-out: Activity; in short: as §1
[23] = system: HCC 2998; assay: Cytotoxicity against human HCC2998 cells assessed as cell growth at 10 uM after 48 hrs by SRB assay relative to untreated control; details: HCC 2998, 48 h, read-out: Activity; in short: as §2
[24] = system: PC-3; assay: Cytotoxicity against human PC3 cells assessed as cell growth at 10 uM after 48 hrs by SRB assay relative to untreated control; details: PC-3, 48 h, read-out: Activity; in short: as §1
[25] = system: HCT-116; assay: Cytotoxicity against human HCT116 cells assessed as cell growth at 10 uM after 48 hrs by SRB assay relative to untreated control; details: HCT-116, 48 h, read-out: Activity; in short: as §2
[26] = Cytotoxicity against human UACC257 cells assessed as cell growth at 10 uM after 48 hrs by SRB assay relative to untreated control; details: UACC-257, 48 h, read-out: Activity; in short: as §3
[27] = system: NCI-H226; assay: Cytotoxicity against human NCI-H226 cells assessed as cell growth at 10 uM after 48 hrs by SRB assay relative to untreated control; details: NCI-H226, 48 h, read-out: Activity; in short: as §1
[28] = system: OVCAR-8; assay: Cytotoxicity against human OVCAR8 cells assessed as cell growth at 10 uM after 48 hrs by SRB assay relative to untreated control; details: OVCAR-8, 48 h, read-out: Activity; in short: as §1
[29] = system: RPMI-8226; assay: Cytotoxicity against human RPMI8226 cells assessed as cell growth at 10 uM after 48 hrs by SRB assay relative to untreated control; details: RPMI-8226, 48 h, read-out: Activity; in short: as §1
[30] = system: SK-MEL-28; assay: Cytotoxicity against human SK-MEL-28 cells assessed as cell growth at 10 uM after 48 hrs by SRB assay relative to untreated control; details: SK-MEL-28, 48 h, read-out: Activity; in short: as §3
[31] = system: SF-295; assay: Cytotoxicity against human SF295 cells assessed as cell growth at 10 uM after 48 hrs by SRB assay relative to untreated control; details: SF-295, 48 h, read-out: Activity; in short: as §1

Compound | growth at 10 µM [1] [%] | growth at 10 µM [2] [%] | growth at 10 µM [3] [%] | growth at 10 µM [4] [%] | growth at 10 µM [5] [%] | growth at 10 µM [6] [%] | growth at 10 µM [7] [%] | growth at 10 µM [8] [%] | growth at 10 µM [9] [%] | growth at 10 µM [10] [%] | growth at 10 µM [11] [%] | growth at 10 µM [12] [%] | growth at 10 µM [13] [%] | growth at 10 µM [14] [%] | growth at 10 µM [15] [%] | growth at 10 µM [16] [%] | growth at 10 µM [17] [%] | growth at 10 µM [18] [%] | growth at 10 µM [19] [%] | growth at 10 µM [20] [%] | further results
O=C1Nc2nc3ccccn3c2C(=O)[C@H](Cc2ccccc2)N1 | 101 | 106 | 86.5 | 93.5 | 103 | 90.2 | 111 | 101 | 100 | 79.1 | 96.2 | 99.8 | 105 | 126 | 97.2 | 104 | 107 | 109 | 101 | 94 | growth at 10 µM [21]: 96.4%; growth at 10 µM [22]: 106%; growth at 10 µM [23]: 97.5%; growth at 10 µM [24]: 95.2%; growth at 10 µM [25]: 92.3%; growth at 10 µM [26]: 89.8%; growth at 10 µM [27]: 104%; growth at 10 µM [28]: 95.8%; growth at 10 µM [29]: 105%; growth at 10 µM [30]: 114%; growth at 10 µM [31]: 105%
COc1ccc(C2=Nc3nc4ccccn4c3C(=O)[C@H](C)N2)cc1 | 98.3 | 86.8 | 72.5 | 87.6 | 105 | 55.6 | 98.4 | 104 | 102 | 81.9 | 93.5 | 99.2 | 121 | 97.5 | 80.4 | 113 | 80.4 | 89.3 | 106 | 105 | growth at 10 µM [21]: 90.2%; growth at 10 µM [22]: 84.9%; growth at 10 µM [23]: 97.8%; growth at 10 µM [24]: 87.3%; growth at 10 µM [25]: 95.9%; growth at 10 µM [26]: 96.1%; growth at 10 µM [27]: 86.9%; growth at 10 µM [28]: 97.4%; growth at 10 µM [29]: 88.5%; growth at 10 µM [30]: 105%; growth at 10 µM [31]: 98.2%
